According to ChEMBL document CHEMBL1121478, “Potential prophylactic antitumor activity of retinylidene 1,3-diketones” (1980):
Activity calls are given as the source filed them. No cut-off for these calls is given here.

Tests used:
Cricetinae gen. sp. [1] = assay: Compound is evaluated for its intrinsic ability to control epithelial cell differentiation by retinoids in hamster tracheal organ culture at 10e -8M; IA = inactive(16/17) 16 cultures were inactive out of 17; type: functional, organism-based; conditions: Trachea
Cricetinae gen. sp. [2] = assay: Compound is evaluated for its intrinsic ability to control epithelial cell differentiation by retinoids in hamster tracheal organ culture; type: functional, Trachea
Summary of the method: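 Hamster trachea organ cultures (procedure from earlier reports). Retinoids tested at 10^-8, 10^-9 and 10^-10 M. Potency given as ED50.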

Cricetinae gen. sp. [3] = assay: Compound is evaluated for its intrinsic ability to control epithelial cell differentiation by retinoids in hamster tracheal organ culture at 10e -9M; IA =inactive(8/15) 8 were inactive out of 15; type: functional, organism-based; conditions: Trachea
Cricetinae gen. sp. [4] = assay: Compound is evaluated for its intrinsic ability to control epithelial cell differentiation by retinoids in hamster tracheal organ culture at 10e -10M; IA = inactive(9/12) 9 were inactive out of 12; type: functional, organism-based; conditions: Trachea
Cricetinae gen. sp. [5] = assay: Compound is evaluated for its intrinsic ability to control epithelial cell differentiation by retinoids in hamster tracheal organ culture at 10e-8 M; IA = inactive(9/12) 9 were inactive out of 12; type: functional, organism-based; conditions: Trachea
Cricetinae gen. sp. [6] = assay: Compound is evaluated for its intrinsic ability to control epithelial cell differentiation by retinoids in hamster tracheal organ culture at 10e -8M; IA = inactive( 6 cultures were inactive out of 7); type: functional, organism-based; conditions: Trachea
Cricetinae gen. sp. [7] = assay: Compound is evaluated for its intrinsic ability to control epithelial cell differentiation by retinoids in hamster tracheal organ culture at 10e-8 M; act = active(4 cultures were active out of 5); type: functional, organism-based; conditions: Trachea
Cricetinae gen. sp. [8] = assay: Compound is evaluated for its intrinsic ability to control epithelial cell differentiation by retinoids in hamster tracheal organ culture at 10e -9M; IA = inactive(7 cultures were inactive out of 7); type: functional, organism-based; conditions: Trachea
Cricetinae gen. sp. [9] = assay: Compound is evaluated for its intrinsic ability to control epithelial cell differentiation by retinoids in hamster tracheal organ culture at 10e-9 M; IA = inactive(12/16) 12 were inactive out of 16; type: functional, organism-based; conditions: Trachea
Cricetinae gen. sp. [10] = assay: Compound is evaluated for its intrinsic ability to control epithelial cell differentiation by retinoids in hamster tracheal organ culture at 10e-9 M; IA = inactive(3/4) 3 were inactive out of 4; type: functional, organism-based; conditions: Trachea
Cricetinae gen. sp. [11] = assay: Compound is evaluated for its intrinsic ability to control epithelial cell differentiation by retinoids in hamster tracheal organ culture at 10e-9 M; IA = inactive(14/16) 14 were inactive out of 16; type: functional, organism-based; conditions: Trachea

Row | Molecule | TOC ED50 (Cricetinae gen. sp. [2]) | also measured
1 | CC1=C(/C=C/C(C)=C/C=C/C(C)=C/C=C2C(=O)CCC2=O)C(C)(C)CCC1 | – | TOC ED50 (Cricetinae gen. sp. [1]): inactive
2 | COc1ccc(C2CC(=O)C(=C/C=C(C)/C=C/C=C(C)/C=C/C3=C(C)CCCC3(C)C)C(=O)C2)cc1 (configuration not stated) | 0.18 nM | –
3 | CC1=C(/C=C/C(C)=C/C=C/C(C)=C/C=C2C(=O)CCCCCC2=O)C(C)(C)CCC1 | 0.22 nM | –
4 | CC1=C(/C=C/C(C)=C/C=C/C(C)=C/C=C2C(=O)CC(C(C)C)CC2=O)C(C)(C)CCC1 (configuration not stated) | 0.21 nM | –
5 | CC1=C(/C=C/C(C)=C/C=C/C(C)=C/C=C2C(=O)CC(c3ccccc3)CC2=O)C(C)(C)CCC1 (configuration not stated) | 0.1 nM | –
6 | CC1=C(/C=C/C(C)=C/C=C/C(C)=C/C=C2C(=O)C(C(C)(C)C)CC(C(C)(C)C)C2=O)C(C)(C)CCC1 (configuration not stated) | – | TOC ED50 (Cricetinae gen. sp. [3]): inactive; TOC ED50 (Cricetinae gen. sp. [4]): inactive
7 | CC1=C(/C=C/C(C)=C/C=C/C(C)=C/C=C2C(=O)CC(c3ccc(C(F)(F)F)cc3)CC2=O)C(C)(C)CCC1 (configuration not stated) | 0.1 nM | –
8 | CC1=C(/C=C/C(C)=C/C=C/C(C)=C/C=C2C(=O)CCCCCCC2=O)C(C)(C)CCC1 | 0.24 nM | –
9 | CCC1CC(=O)C(=C/C=C(C)/C=C/C=C(C)/C=C/C2=C(C)CCCC2(C)C)C(=O)C1 (configuration not stated) | 0.36 nM | –
10 | CC(=O)C(=C/C=C(C)/C=C/C=C(C)/C=C/C1=C(C)CCCC1(C)C)C(C)=O | 1.8 nM | –
11 | CC1=C(/C=C/C(C)=C/C=C/C(C)=C/C=C2C(=O)c3ccccc3C2=O)C(C)(C)CCC1 | – | TOC ED50 (Cricetinae gen. sp. [5]): inactive
12 | CCCC(=O)C(=C/C=C(C)/C=C/C=C(C)/C=C/C1=C(C)CCCC1(C)C)C(=O)CCC | – | TOC ED50 (Cricetinae gen. sp. [6]): inactive
13 | CCC(=O)C(=C/C=C(C)/C=C/C=C(C)/C=C/C1=C(C)CCCC1(C)C)C(=O)CC | – | TOC ED50 (Cricetinae gen. sp. [7]): Active; TOC ED50 (Cricetinae gen. sp. [8]): inactive
14 | CC1=C(/C=C/C(C)=C/C=C/C(C)=C/C=C2C(=O)CCCCC2=O)C(C)(C)CCC1 | 0.38 nM | –
15 | CC1=C(/C=C/C(C)=C/C=C/C(C)=C/C=C2C(=O)CCCC2=O)C(C)(C)CCC1 | 0.11 nM | –
16 | CC1=C(/C=C/C(C)=C/C=C/C(C)=C/C=C2C(=O)CCCCCCCCCCCC2=O)C(C)(C)CCC1 | – | TOC ED50 (Cricetinae gen. sp. [9]): inactive
17 | CC1=C(/C=C/C(C)=C/C=C/C(C)=C/C=C2C(=O)C=CC2=O)C(C)(C)CCC1 | – | TOC ED50 (Cricetinae gen. sp. [10]): inactive
18 | CC1=C(/C=C/C(C)=C/C=C/C(C)=C/C=C2C(=O)CC(C)(C)CC2=O)C(C)(C)CCC1 | 0.24 nM | –
19 | 2-[3,7-Dimethyl-9-(2,6,6-trimethyl-cyclohex-1-enyl)-nona-2,4,6,8-tetraenylidene]-[3]ferrocenophane-1,3-dione | – | TOC ED50 (Cricetinae gen. sp. [11]): inactive
20 | CC1=C(/C=C/C(C)=C/C=C/C(C)=C/C=C2C(=O)CC(C)CC2=O)C(C)(C)CCC1 (configuration not stated) | 0.8 nM | –
